For orientation: EC50 means the concentration that produces a half-maximal response. For orientation: IC50 means the concentration at which inhibition is half-maximal. Broadly, the half-life is the time needed for the level to fall by half in the phase considered.

Consider 5 compounds from ChEMBL document CHEMBL4732158, “Bicyclic Ligand-Biased Agonists of S1P: Exploring Side Chain Modifications to Modulate the PK, PD, and Safety Profiles” (J Med Chem, 2021).

Data set [1] has as its target T1, Sphingosine 1-phosphate receptor 4 (Homo sapiens, UniProt O95977).
T1 sequence (O95977 whole entry): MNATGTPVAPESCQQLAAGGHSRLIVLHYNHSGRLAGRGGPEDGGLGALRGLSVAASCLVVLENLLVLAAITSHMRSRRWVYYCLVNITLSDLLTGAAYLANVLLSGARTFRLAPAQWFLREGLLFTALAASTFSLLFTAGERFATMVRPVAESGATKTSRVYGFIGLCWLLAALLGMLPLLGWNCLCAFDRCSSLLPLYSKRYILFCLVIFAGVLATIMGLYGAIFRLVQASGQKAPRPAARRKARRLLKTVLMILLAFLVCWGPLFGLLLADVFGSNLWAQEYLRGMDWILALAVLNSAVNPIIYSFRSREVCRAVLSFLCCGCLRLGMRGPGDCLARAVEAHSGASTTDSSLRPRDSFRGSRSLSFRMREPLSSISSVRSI
In words: Agonist activity at recombinant human S1P4 expressed in CHO cell membranes assessed as stimulation of [35S]-GTPgammaS binding measured after 45 mins by liquid scintillation counting method. The data set is classed as functional, Membrane. (GTPγS resists hydrolysis and so accumulates on activated G proteins.)

Data set [2] can be described thus: Antimigratory activity against human T cells assessed as inhibition of S1P-induced T cell migration preincubated for 10 mins followed by addition of S1P measured after 120 mins by calcein-AM dye based fluorescence analysis. Type of data set: functional.
Data set [3] is described as follows: Drug concentration in Lewis rat blood assessed as concentration of parent compound at 2 mg/kg, po measured at 24 hrs by LC-MS/MS analysis. The following applies: in vivo, read-out: Ct. Type of data set: ADME, organism-based. A digest of the protocol: (§1)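 Lewis rats (n = 2−4) dosed orally at 0.5, 1, 2 or 5 mg/kg; blood parent and phosphate metabolite concentrations and lymphocyte counts taken 4 and 24 h post-dose; phosphate-to-parent ratio from 24 h levels; significance versus vehicle by ANOVA with Dunnett's test.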

A short description of data set [4]: Pulmonary toxicity in Lewis rat assessed as fold elevation of BAL protein content at 15 mg/kg, po by chemistry analyzer based analysis relative to control. Type of data set: organism-based. The conditions noted are these: in vivo. Put shortly:
(§2)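 Lewis rats dosed orally; bronchoalveolar lavage protein measured at study end, expressed as fold over vehicle control.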

Data set [5] can be described thus: Drug concentration in Lewis rat blood assessed as concentration of parent compound at 2 mg/kg, po measured at 4 hrs by LC-MS/MS analysis. Type of data set: ADME, organism-based. The conditions noted are these: Lewis, blood, read-out: Ct. A digest of the protocol:
as §1

Data set [6] can be described thus: Reduction in circulating lymphocytes count in Lewis rat at 2 mg/kg, po measured at 24 hrs by hematology analyzer based analysis. Type of data set: Functional, organism-based. The conditions noted are these: in vivo. Further details: scale not given: the % may be the effect or the level left. A digest of the protocol:
(§3)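 Lewis rats (n = 2−4) dosed orally; whole-blood lymphocyte counts taken 4 h and 24 h after dosing and reduction expressed versus vehicle-treated rats. Significance by ANOVA with Dunnett's test (p < 0.05 vs vehicle). Blood levels of parent and phosphate metabolite measured at the same time points in this PK/PD screen.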

Data set [7] can be described thus: Ratio of drug metabolism in Lewis rat blood assessed as phosphate ester metabolite to parent drug at 2 mg/kg, po measured at 24 hrs by LC-MS/MS analysis. The following applies: in vivo. The data set is classed as ADME, organism-based. Put shortly:
as §1

Data set [8] has as its system Rattus norvegicus. Description: Reduction in circulating lymphocytes count in Lewis rat at 2 mg/kg, po measured at 4 hrs by hematology analyzer based analysis. The data set is classed as functional. The arrangement: scale not given: the % may be the effect or the level left. The following applies: 2 mg/kg, 4 h. A digest of the protocol: as §3
A short description of data set [9]: Half life in Lewis rat at 2 mg/kg, po measured at 4 to 72 hrs. The data set is classed as ADME, organism-based. The conditions noted are these: Lewis, in vivo, time 4-72 hrs. Put shortly: (§4)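 Half-life estimated from oral-dosing blood PK profiles in Lewis rats sampled at four time points: 4, 24, 48 and 72 h.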
Data set [10] deals with Rattus norvegicus. Description: Antiinflammatory activity in complete freund's adjuvant-induced Lewis rat model of arthritis assessed as reduction in paw edema at 0.3 mg/kg, po administered via gavage once daily and measured at day 13 to 20 by plethysmometric method. Type of data set: functional, organism-based. The following applies: time 13-20 day.
For data set [11], the system named is Rattus norvegicus. Description: Antiinflammatory activity in complete freund's adjuvant-induced Lewis rat model of arthritis assessed as increase in paw volume at 1 mg/kg, po administered via gavage once daily by plethysmometric method. Type of data set: functional, organism-based.
Data set [12] deals with Rattus norvegicus. In words: Antiinflammatory activity in complete freund's adjuvant-induced Lewis rat model of arthritis assessed as reduction in paw edema administered via oral gavage once daily by plethysmometric method. The data set is classed as functional, organism-based.
The nature of data set [13]: Pulmonary toxicity in Lewis rat assessed as fold elevation of BAL protein content at 1 mg/kg, po by chemistry analyzer based analysis relative to control. The data set is classed as organism-based. The following applies: in vivo. Put shortly: as §2
Data set [14] in a line: AUC ratio in orally dosed cynomolgus monkey blood assessed as phosphate metabolite to parent compound. Type of data set: ADME, organism-based, Macaca fascicularis. The conditions noted are these: in vivo, po. Put shortly: (§5)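 Phosphate-to-parent ratio computed as blood AUC ratio after oral dosing in rats, dogs and monkeys.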
A short description of data set [15]: Cardiotoxicity in human iPSC derived cardiomyocytes assessed as change in heart rate at 10 nM measured over 2 hrs by multi-electrode array relative to control. The conditions noted are these: stem cell-derived cardiomyocyte, 0.01 µM. The data set is classed as toxicity, cell-based. A digest of the protocol: (§6)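 Phosphate metabolite of each compound prepared and tested on cultured human induced pluripotent stem cell-derived cardiomyocytes at 1 and 10 nM; beat rate change averaged over three or more replicates per concentration unless noted (some n = 2).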

Data set [16] can be described thus: AUC ratio in orally dosed human blood assessed as phosphate metabolite to parent compound. Type of data set: ADME, organism-based. The conditions noted are these: po.
A short description of data set [17]: Drug metabolism in Lewis rat blood assessed as phosphate ester metabolite to parent ratio at 1 mg/kg, po measured at 24 hrs by LC-MS/MS analysis. The conditions noted are these: in vivo.
Data set [18] is described as follows: Reduction in circulating lymphocytes count in Lewis rat at 1 mg/kg, po measured at 24 hrs by hematology analyzer based analysis. Type of data set: organism-based. The arrangement: scale not given: the % may be the effect or the level left. The conditions noted are these: in vivo. A digest of the protocol:
as §1

A short description of data set [19]: Drug metabolism in Lewis rat blood assessed as concentration of parent compound at 1 mg/kg, po measured at 24 hrs by LC-MS/MS analysis. Type of data set: ADME, organism-based. The following applies: Lewis, blood, read-out: Ct. A digest of the protocol: as §1
Data set [20] is described as follows: AUC ratio in orally dosed Sprague-Dawley rat blood assessed as phosphate metabolite to parent compound. The conditions noted are these: in vivo, po. The data set is classed as ADME, organism-based. A digest of the protocol:
as §5

Data set [21] in a line: Drug concentration in Lewis rat blood assessed as concentration of parent compound at 1 mg/kg, po measured at 4 hrs by LC-MS/MS analysis. Type of data set: ADME, organism-based. The conditions noted are these: Lewis, blood, read-out: Ct. Put shortly: as §1
The nature of data set [22]: AUC ratio in orally dosed Beagle dog blood assessed as phosphate metabolite to parent compound. The data set is classed as ADME, organism-based, Canis lupus familiaris. The following applies: in vivo, po. A digest of the protocol: as §5
Data set [23] can be described thus: Half life in Lewis rat at 1 mg/kg, po measured at 4 to 72 hrs. The data set is classed as ADME, organism-based. The conditions noted are these: in vivo, time 4-72 hrs. A digest of the protocol: as §4
In data set [24] the test system is Rattus norvegicus. In words: Reduction in circulating lymphocytes count in Lewis rat at 1 mg/kg, po measured at 4 hrs by hematology analyzer based analysis. Further details: scale not given: the % may be the effect or the level left. Type of data set: functional. A digest of the protocol:
as §1

The nature of data set [25]: Cardiotoxicity in human iPSC derived cardiomyocytes assessed as change in heart rate at 1 nM measured over 2 hrs by multi-electrode array relative to control. The data set is classed as toxicity, cell-based. The conditions noted are these: stem cell-derived cardiomyocyte, 0.001 µM. A digest of the protocol: as §6

Calls of active or inactive are those of the source.

For `CCCCCCCCc1ccc(CCC(N)(CO)COP(=O)(O)O)cc1` (stereo unspecified), the 50% effective concentration (EC50) in data set [1] was 1.6 nM. In addition, the IC50 in [2] was 1.2 nM.

In the case of `COCCCC1CCc2cc([C@H]3CC[C@](N)(CO)C3)ccc2C1` (stereo in doubt; 22a), in [3], the concentration came out at 33 nM. In addition, the “fold change (FC)” value in [4] is listed as 3. The concentration at 4 h in data set [5] was 141 nM. Also, the Activity in [6] amounted to 74%; with Rattus norvegicus [8], 76%. In addition, in data set [7], the Ratio is recorded as 2.8. This compound showed a half-life in data set [9] of 13 h.

Consider `COCCCCCC1CCc2cc([C@H]3CC[C@](N)(CO)C3)ccc2C1` (single isomer, unassigned; 24), for which the outcome with Rattus norvegicus [10] and in the data set with Rattus norvegicus [11] was inactive. Besides, the Activity result with Rattus norvegicus [12] is “Dose-dependent effect”.

For `CCCCCC[C@@H]1CCc2cc([C@H]3CC[C@](N)(CO)C3)ccc2C1` [BMS-986104], the “fold change (FC)” value in data set [13] came to 1.1. The “Ratio AUC” value turned out to be 0.3 in [14], 0.1 in data set [16], 2.5 in [20] and 2.4 in data set [22]. The Activity is -33% in data set [15], 76% in [18], 23% with Rattus norvegicus [24] and -2% in [25]. Also, in [17], the Ratio is reported as 1.2. Moreover, in [19], the concentration at 24 h is 51 nM. Also, the concentration at 4 h in [21] worked out at 36 nM. For the same compound, the half-life in data set [23] is > 100 h.

For `CCCCCC[C@@H]1CCc2cc([C@H]3CC[C@](N)(COP(=O)(O)O)C3)ccc2C1`, the IC50 in data set [2] is 2.5 nM.
